The subject of data set [1] is Colorectal epithelial cell. Kind of data set: Cytostatic activity against human Colorectal epithelial cells isolated from patient with well-differentiated colonic adenocarcinoma cultured as organoids at 1 ug/ml incubated for 48 hrs by CellTiter-Glo luminescence assay. The data set is classed as functional, cell-based. The following applies: dose 1.0 µg/ml. An outline of the steps:
(§1)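 Primary colonic epithelial cells (3 control and 2 CRC patients) were expanded as organoids or spheroids in Matrigel with EGF/noggin/Wnt3a/R-spondin medium. Single cells were seeded at 2500/well and allowed 48 h to form colonoids, then exposed for 48 h at 0.01, 0.1 or 1 µg/mL, with 5FdU at 1 µg/mL as positive control. Viability was read by CellTiter-Glo luminescence versus DMSO or medium control.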

Data set [2] addresses Glycogen synthase kinase-3 beta (Homo sapiens) (UniProt P49841). Kind of data set: Inhibition of GSK3beta in human Caco-2 cells assessed as increase in phosphorylation at serine 9 residue at 1 ug/ml incubated for 48 hrs by Western blot analysis. The data set is classed as cell-based. The following applies: dose 1.0 µg/ml. An outline of the steps: (§2)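 Caco-2 cells (0.25 × 10^6/well) were treated at 1 µg/mL for 48 h and lysed in pH 7.4 Tris/NaCl/Triton/EDTA buffer with protease and phosphatase inhibitors. 30 µg protein was run per lane on 4–15% gels and blotted for pSer9-GSK3β, total GSK3β, pSer473-Akt, total Akt and β-catenin, with actin as loading control. Detection was by ECL; n=2, t-test versus DMSO.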

For data set [3], the system named is Caco-2. Kind of data set: Downregulation of PKCalpha expression in human Caco-2 cells at 1 ug/ml incubated for 48 hrs by immunostaining based confocal microscopic analysis. In kind it is functional, cell-based. The following applies: dose 1.0 µg/ml. The gist of the method: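 Caco-2 cells were seeded at 40 000/well and treated for 48 h as in the viability assay. They were fixed in 3.7% PFA for 20 min and permeabilised in HBSS/0.5% Triton X100/1% BSA. Anti-PKCζ (1/50) or anti-PKCα (1/200) was applied overnight at 4°C, then Alexa 488 secondary for 45 min. Phalloidin and Hoechst counterstained the cells before confocal imaging; PKCα signal was quantified by immunofluorescence.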

In data set [4] the test system is Caco-2. Description: Induction of morphological changes in human Caco-2 cells assessed as cellular aggregates formation at 0.125 ug/ml incubated for 48 hrs by Hoechst 3342 and phalloidin staining based confocal microscopic analysis. In kind it is functional, cell-based. Particulars: dose 0.125 µg/ml. The gist of the method:
(§3)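 Caco-2 cells (40 000/well) were exposed for 48 h, then fixed in 3.7% PFA and permeabilised with Triton X100/BSA. Actin was stained with phalloidin and nuclei with Hoechst 3342, and cells were viewed by confocal microscopy.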

Data set [5] relates to Caco-2. Kind of data set: Cytostatic activity against human Caco-2 cells assessed as inhibition of cell growth at 1 ug/ml preincubated for 15 mins with PKCalpha inhibitor, Go6976 followed by compound addition and measured after 48 hrs by MTS assay. In kind it is functional, cell-based. Particulars: dose 1.0 µg/ml. The gist of the method:
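Caco-2 cells (40 000/well) were pretreated with 0.2 µM Gö6976 for 15 min, then given compound at 1 µg/mL for 48 h. MTS absorbance was read at 490 nm and activity calculated relative to DMSO controls; triplicates, 1–3 independent experiments, two-way ANOVA.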

Data set [6] in a line: Cytotoxicity against HIEC-6 cells assessed as inhibition of cell growth at 1 ug/ml incubated for 48 hrs by MTS assay. Particulars: human, hiec-6, 48 h, dose 1 µg/ml. The data set is classed as toxicity, cell-based. The gist of the method: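 HIEC6 cells were grown in OPTIMEM with GlutaMAX, Hepes and 10 ng/mL EGF and seeded at 60 000/well 48 h before dosing. Cells were exposed to 1 µg/mL for 48 h, and viability was read by MTS absorbance at 490 nm versus DMSO; 3 independent experiments, t-test.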

The subject of data set [7] is Caco-2. Kind of data set: Induction of morphological changes in human Caco-2 cells assessed as reorganization of epithelial tissue architecture at 1 ug/ml incubated for 48 hrs by Hoechst 3342 and phalloidin staining based confocal microscopic analysis. The data set is classed as functional, cell-based. The following applies: dose 1.0 µg/ml. An outline of the steps: as §3

The test system of data set [8] is Colorectal epithelial cell. Kind of data set: Cytostatic activity against human Colorectal epithelial cells isolated from patient with fistulized sigmoiditis cultured as organoids at 1 ug/ml incubated for 48 hrs by CellTiter-Glo luminescence assay. Particulars: dose 1.0 µg/ml. The data set is classed as functional, cell-based. An outline of the steps: as §1
The test system of data set [9] is Caco-2. Description: Induction of morphological changes in human Caco-2 cells at 1 ug/ml preincubated for 30 mins with CRT0066854 hydrochloride followed by compound addition and measured after 48 hrs by Hoechst 3342 and phalloidin staining based confocal microscopic analysis. In kind it is functional, cell-based. The following applies: dose 1.0 µg/ml. An outline of the steps: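 CRT0066854 hydrochloride (2.5 µM) was added to Caco-2 cells 30 min before compound at 1 µg/mL. After 48 h, nuclei and actin cytoskeleton were labelled and confocal views taken with a 20X objective; duplicates from one experiment.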

Data set [10] has as its system Caco-2. Description: Upregulation of AKT protein expression in human Caco-2 cells at 1 ug/ml incubated for 48 hrs by Western blot analysis. The data set is classed as functional, cell-based. The following applies: dose 1.0 µg/ml. An outline of the steps: as §2
Data set [11] relates to Caco-2. Description: Cytostatic activity against human Caco-2 cells assessed as inhibition of cell growth at 1 ug/ml preincubated for 30 mins with CRT0066854 hydrochloride followed by compound addition and measured after 48 hrs by MTS assay. The data set is classed as functional, cell-based. The following applies: dose 1.0 µg/ml. The gist of the method:
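Caco-2 cells were pretreated for 30 min with CRT0066854 hydrochloride (2.5 µM; 0.625 and 1.25 µM also tested), then given compound at 1 µg/mL for 48 h. MTS absorbance was read at 490 nm relative to DMSO controls; n=3, t-test.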

Data set [12] in a line: Cytostatic activity against human Colorectal epithelial cells isolated from patient with well-differentiated colonic adenocarcinoma and undergone nine courses of chemotherapy cultured as organoids assessed as inhibition of cell growth at 0.1 ug/ml incubated for 48 hrs by CellTiter-Glo luminescence assay relative to control. In kind it is functional. An outline of the steps: as §1

Data set [13] has as its system Caco-2. Kind of data set: Effect on beta-catenin protein expression in human Caco-2 cells at 1 ug/ml incubated for 48 hrs by Western blot analysis. The data set is classed as functional, cell-based. Particulars: dose 1.0 µg/ml. The gist of the method: as §2
Data set [14] relates to Caco-2. Description: Upregulation of phosphorylated MEK at Ser217/221 level in human Caco-2 cells at 1 ug/ml preincubated for 30 mins with CRT0066854 hydrochloride followed by compound addition and measured after 48 hrs by Western blot analysis. The data set is classed as functional, cell-based. The following applies: dose 1.0 µg/ml. The gist of the method: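 Caco-2 cells (0.25 × 10^6/well) were treated at 1 µg/mL for 48 h, with or without 30 min pretreatment with 2.5 µM CRT0066854. Lysates (30 µg protein) were blotted for pSer217/221-MEK and total MEK, with actin as loading control. Detection was by ECL; n=2, t-test versus DMSO.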

The subject of data set [15] is Colorectal epithelial cell. Description: Cytostatic activity against human Colorectal epithelial cells isolated from left colon of patient with sigmoido-vaginal fistula for diverticulitis cultured as organoids at 1 ug/ml incubated for 48 hrs by CellTiter-Glo luminescence assay. In kind it is functional, cell-based. Particulars: dose 1.0 µg/ml. The gist of the method:
as §1

For data set [16], the target named is Glycogen synthase kinase-3 beta (Homo sapiens) (UniProt P49841). Description: Inhibition of GSK3beta in human Caco-2 cells assessed as increase in phosphorylation at serine 9 residue at 1 ug/ml preincubated for 30 mins with CRT0066854 hydrochloride followed by compound addition and measured after 48 hrs by Western blot analysis. The data set is classed as cell-based. The following applies: dose 1.0 µg/ml. The gist of the method: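 Caco-2 cells were pretreated with 2.5 µM CRT0066854 hydrochloride for 30 min, then treated at 1 µg/mL for 48 h. Lysates (30 µg protein) were immunoblotted for pSer9-GSK3β and total GSK3β, with actin loading control and ECL detection; n=2.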

The test system of data set [17] is Colorectal epithelial cell. Description: Cytostatic activity against human Colorectal epithelial cells isolated from left colon of patient with recurrent diverticulitis cultured as organoids at 1 ug/ml incubated for 48 hrs by CellTiter-Glo luminescence assay. In kind it is functional, cell-based. Particulars: dose 1.0 µg/ml. An outline of the steps:
as §1

Data set [18] concerns Caco-2. Kind of data set: Induction of morphological changes in human Caco-2 cells assessed as densification of cytoskeleton at 1 ug/ml incubated for 48 hrs by Hoechst 3342 and phalloidin staining based confocal microscopic analysis. Particulars: dose 1.0 µg/ml. In kind it is functional, cell-based. An outline of the steps: as §3

Calls of active or inactive are those of the source. The calls are words filed in the database; no cut-off is given here.

Sequence of Glycogen synthase kinase-3 beta (Homo sapiens) (P49841 whole entry, looked up): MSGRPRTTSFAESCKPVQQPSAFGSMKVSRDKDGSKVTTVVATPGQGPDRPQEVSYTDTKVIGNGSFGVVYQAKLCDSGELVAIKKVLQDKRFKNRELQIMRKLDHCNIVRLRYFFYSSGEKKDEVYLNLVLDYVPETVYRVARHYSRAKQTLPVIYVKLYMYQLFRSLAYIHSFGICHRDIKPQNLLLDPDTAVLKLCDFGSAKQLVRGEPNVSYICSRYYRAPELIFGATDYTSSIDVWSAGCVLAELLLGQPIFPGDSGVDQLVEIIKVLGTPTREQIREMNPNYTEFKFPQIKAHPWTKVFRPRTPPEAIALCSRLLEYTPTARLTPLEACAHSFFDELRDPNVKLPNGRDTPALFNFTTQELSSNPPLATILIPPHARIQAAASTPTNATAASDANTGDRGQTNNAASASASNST

Turning to `C=C(C)[C@]12C[C@@H](C)[C@@]34O[C@](/C=C/[C@@H]5O[C@H]5CCCCCCCCC)(O[C@@H]1[C@@H]3[C@@H]1O[C@]1(CO)[C@@H](O)[C@]1(O)C(=O)C(C)=C[C@H]14)O2`, the outcome in data set [1], in [3], in data set [4], in data set [5], in data set [7] and in data set [8] was Active. Further, the result in [10], in data set [14], in data set [15], in data set [17] and in [18] was Active. Besides, the inhibition entry in data set [2] is “Active”. The Activity entry in [6] is recorded as “Non-Toxic”. Besides, the outcome in data set [9], in [11] and in data set [13] was inactive. Moreover, the inhibition at 0.1 µg/mL in data set [12] is 40%. In addition, in data set [16], the inhibition result is “inactive”.

For the compound `C=C(C)[C@]12C[C@@H](C)[C@@]34O[C@](/C=C/C=C/CCCCCCCCC)(O[C@@H]1[C@@H]3[C@@H]1O[C@]1(CO)[C@@H](O)[C@]1(O)C(=O)C(C)=C[C@H]14)O2`, the outcome in data set [1], in data set [3], in data set [4], in [5], in data set [7] and in data set [8] was Active. Moreover, the outcome in data set [10], in data set [14], in data set [15], in data set [17] and in data set [18] was Active. In addition, the inhibition result in data set [2] was “Active”. The Activity entry in data set [6] is “Non-Toxic”. Also, the outcome in [9], in data set [11] and in data set [13] was inactive. For the same compound, in [12], the inhibition at 0.1 µg/mL was 40%. Further, the inhibition result in data set [16] was “inactive”.

The values are drawn from ChEMBL document CHEMBL5325455, “Daphnanes diterpenes from the latex of Hura crepitans L. and their PKCζ-dependent anti-proliferative activity on colorectal cancer cells” (Bioorg Med Chem, 2023).
